Experiment [1] can be described thus: (§1) In Vitro cytotoxicity against human cancer cell line, BRO. The class given is functional, Cancer cell lines. The method, boiled down:
(§2)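 MTT cytotoxicity assay across a panel of nine human cancer cell lines, run in the institutional Pharmacology and Analytic Core Laboratory by a previously described protocol. Cisplatin and a diamide were included as reference controls. Activity above 20 μM/mL was regarded as not significant.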

Experiment [2] relates to K562. Kind of experiment: In Vitro cytotoxicity against human cancer cell line, K-562. The class given is functional. The procedure, abridged:
as §2

Experiment [3] concerns HL-60. Kind of experiment: In Vitro cytotoxicity against human cancer cell line, HL-60. It counts as functional. The procedure, abridged:
as §2

Experiment [4] is described as follows: (§3) In Vitro cytotoxicity against human cancer cell line, SKOV. The class given is functional, Cancer cell lines. The method, boiled down: as §2
Experiment [5] relates to PC-3. Kind of experiment: In Vitro cytotoxicity against human cancer cell line, PC-3. It counts as functional. The procedure, abridged: as §2
The nature of experiment [6]: (§4) In Vitro cytotoxicity against human cancer cell line, MDA-213. The class given is functional, Cancer cell lines. The method, boiled down:
as §2

The subject of experiment [7] is MCF7. In words: In Vitro cytotoxicity against human cancer cell line, MCF-7. It counts as functional. The procedure, abridged: as §2
Experiment [8] concerns OVCAR. Kind of experiment: In Vitro cytotoxicity against human cancer cell line, OVCAR. The class given is functional. The method, boiled down:
as §2

Experiment [9] has as its system HT-29. Kind of experiment: In Vitro cytotoxicity against human cancer cell line, HT-29. It counts as functional. The method, boiled down: as §2
In experiment [10] the test system is Cancer cell lines. The experiment is described as §1. It counts as functional. The procedure, abridged:
as §2

In experiment [11] the test system is Cancer cell lines. The experiment is described as §3. It counts as functional. The method, boiled down: as §2
In experiment [12] the test system is Cancer cell lines. Described as §4. The class given is functional. The procedure, abridged: as §2

Turning to `CC(=O)OC1C(=O)N(c2ccccc2)C1c1cc2c3ccccc3ccc2c2ccccc12` (stereo not given), the Cytotoxicity in experiment [1], in [2], in experiment [3], in [4], in [5] and in experiment [6] was more than 20 µM in each case. Besides, the Cytotoxicity in experiment [7], in experiment [8] and in experiment [9] was more than 20 µM each time.

For `CC(=O)OC1C(=O)N(c2cc3c4ccccc4ccc3c3ccccc23)[C@H]1c1ccccc1` (stereo not given in full), the Cytotoxicity in experiment [1] came out at 10.84 µM; in experiment [2], 4.33 µM; in experiment [3], 3.64 µM; in experiment [4], 6.88 µM; in experiment [5], 16.32 µM; in [6], 11.98 µM. Moreover, the Cytotoxicity was found to be 9.81 µM in experiment [7], 4.17 µM in experiment [8] and 5.66 µM in [9].

Turning to `O=C1C(Oc2ccccc2)[C@H](c2ccccc2)N1c1cc2ccccc2c2ccccc12` (stereo not given in full), the Cytotoxicity in experiment [1], in experiment [2], in experiment [3], in experiment [4], in experiment [5] and in [6] was more than 20 µM each time. In addition, the Cytotoxicity in experiment [7], in experiment [8] and in [9] was more than 20 µM each time.

CISPLATIN: the Cytotoxicity was 7.66 µM in experiment [10]; 2.33 µM in experiment [2]; 1.66 µM in experiment [3]; 5.99 µM in [11]; 4.66 µM in experiment [5]; 12.3 µM in experiment [12]. Besides, the Cytotoxicity in experiment [7] is 10.1 µM; in [8], 3.99 µM; in [9] it was 17 µM.

For the molecule `CC(=O)OC1C(=O)N(c2cc3c4ccccc4ccc3c3ccccc23)[C@H]1c1ccccn1` (stereo not given in full), the Cytotoxicity in experiment [1] was determined as 11 µM; in [2] it was 2.5 µM; in experiment [3], 2.5 µM; in experiment [4], 9 µM; in experiment [6] it was 14.46 µM; in experiment [7] it was 14.93 µM. In experiment [9], this molecule showed a Cytotoxicity of 15.9 µM.

For `CC(=O)OC1C(=O)N(c2cccc3cc4c(cc23)Cc2cc3ccccc3cc2-4)[C@H]1c1ccccc1` (stereo not given in full), the Cytotoxicity in [1], in experiment [2], in experiment [3], in experiment [4], in experiment [5] and in experiment [6] was more than 20 µM in each case. Further, the Cytotoxicity in experiment [7], in experiment [8] and in experiment [9] was more than 20 µM throughout.

For the molecule `CC(=O)OC1C(=O)N(c2ccc3ccc4cccc5ccc2c3c45)[C@H]1c1ccccc1` (stereo not given in full), the Cytotoxicity in experiment [1], in experiment [2], in experiment [3], in experiment [4], in experiment [5] and in experiment [6] was more than 20 µM in each case. Moreover, the Cytotoxicity in experiment [7], in experiment [8] and in [9] was more than 20 µM throughout.

Regarding `CC(=O)OC1C(=O)N(c2cccc3ccccc23)[C@@H]1c1ccccc1` (stereo not given in full), the Cytotoxicity in experiment [1], in experiment [2], in experiment [3], in experiment [4], in experiment [5] and in experiment [6] was more than 20 µM each time. Further, the Cytotoxicity in [7], in experiment [8] and in experiment [9] was more than 20 µM throughout.

Consider `O=C1C(Oc2ccccc2)[C@H](c2ccccc2)N1c1cc2c3ccccc3ccc2c2ccccc12` (stereo not given in full), for which the Cytotoxicity in experiment [1], in [2], in experiment [3], in experiment [4], in [5] and in experiment [6] was more than 20 µM throughout. Also, the Cytotoxicity in experiment [7], in experiment [8] and in experiment [9] was more than 20 µM throughout.

Consider `CC(=O)OC1C(=O)N(c2cccc3cc4ccccc4cc23)[C@@H]1c1ccccc1` (stereo not given in full), for which the Cytotoxicity in experiment [1], in [2], in experiment [3], in experiment [4], in experiment [5] and in experiment [6] was more than 20 µM throughout. The Cytotoxicity in [7], in experiment [8] and in experiment [9] was more than 20 µM each time.

For `CN1CCN(C(=O)CCC(=O)Nc2cc3c4ccccc4ccc3c3ccccc23)CC1`, the Cytotoxicity in [1] worked out at 33.64 µM; in experiment [2], 12.7 µM; in experiment [3] it was 9.41 µM; in experiment [4] it was 11.05 µM; in [5], 27.29 µM; in [6], 12.23 µM. Also, the Cytotoxicity in experiment [7] was found to be 40 µM; in experiment [8], 18.11 µM; in experiment [9], 16.7 µM.

Consider `O=C1c2ccccc2C(=O)N1C1C(=O)N(c2cc3c4ccccc4ccc3c3ccccc23)[C@H]1c1ccccc1` (stereo not given in full), for which the Cytotoxicity in experiment [1], in experiment [2], in experiment [3], in experiment [4], in experiment [5] and in experiment [6] was more than 20 µM in each case. The Cytotoxicity in experiment [7], in [8] and in [9] was more than 20 µM each time.

On to `CC(=O)OC1C(=O)N(c2cc3ccccc3c3ccccc23)[C@H]1c1ccccc1` (stereo not given in full), for which the Cytotoxicity in experiment [1] worked out at 10.48 µM; in experiment [2], 4 µM; in [3], 5.21 µM; in experiment [4] it was 18 µM; in [5], 9.3 µM; in experiment [6] it was 12.49 µM. In addition, the Cytotoxicity in experiment [7] stood at 10.09 µM; in experiment [8] it was 18 µM; in experiment [9], 10.49 µM.

(Values after ChEMBL document CHEMBL1145010, “Stereoselective synthesis of beta-lactams with polyaromatic imines: entry to new and novel anticancer agents” (2003).)
